Test results published in ChEMBL document CHEMBL4014298, “Discovery of a series of 8-(1-phenylpyrrolidin-2-yl)-6-carboxamide-2-morpholino-4H-chromen-4-one as PI3Kβ/δ inhibitors for the treatment of PTEN-deficient tumours” (Bioorg Med Chem Lett, 2017).
In brackets after ≈: the same amount, converted by molar mass. Activity calls are given as the source filed them. The rule behind the calls is not given here.

What was measured:
[1] = molecular target: Phosphatidylinositol 3-kinase regulatory subunit beta (Homo sapiens, UniProt O00459); assay: Inhibition of human PI3K p85beta (1 to 724 residues) by ADP Glo HTS assay
Outline: (§1)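 Lipid kinase selectivity assessed in a 15-kinase panel (Dundee University lipid kinase panel), IC50 determined.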

[2] = Lipophilicity, log D of the compound at pH 7.4; conditions: buffer
[3] = molecular target: T1, Phosphatidylinositol 4,5-bisphosphate 3-kinase catalytic subunit beta isoform (Homo sapiens, UniProt P42338); assay: Inhibition of PI3Kbeta in PTEN-deficient human MDA-MB-468 cells assessed as decrease in AKT phosphorylation at Ser473 measured after 2 hrs
[4] = Intrinsic clearance in human hepatocytes assessed per million cells; assay type: ADME, cell-based, Hepatocyte; conditions: read-out: CLH
[5] = Apparent permeability across apical to basolateral side in human Caco2 cells; conditions: Caco-2
[6] = AUC in mouse at 30 umol/kg, po; assay type: ADME; conditions: in vivo
[7] = molecular target: Phosphatidylinositol 4,5-bisphosphate 3-kinase catalytic subunit alpha isoform (Homo sapiens, UniProt P42336); assay: Inhibition of recombinant human PI3Kalpha using PIP2 as substrate preincubated for 20 mins followed by substrate addition measured after 80 mins in presence of ATP by Kinase Glo luminescence assay
[8] = molecular target: T1, Phosphatidylinositol 4,5-bisphosphate 3-kinase catalytic subunit beta isoform; assay: Inhibition of recombinant human PI3Kbeta using PIP2 as substrate preincubated for 20 mins followed by substrate addition measured after 80 mins in presence of ATP by Kinase Glo luminescence assay
[9] = molecular target: Phosphatidylinositol 4,5-bisphosphate 3-kinase catalytic subunit gamma isoform (Homo sapiens, UniProt P48736); assay: Inhibition of recombinant human PI3Kgamma using PIP2 as substrate preincubated for 20 mins followed by substrate addition measured after 80 mins in presence of ATP by Kinase Glo luminescence assay
Outline: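 Enzyme IC50 against PI3Kγ, single determination (n=1).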

[10] = molecular target: T2, Phosphatidylinositol 4,5-bisphosphate 3-kinase catalytic subunit delta isoform (Homo sapiens, UniProt O00329); assay: Inhibition of recombinant human PI3Kdelta using PIP2 as substrate preincubated for 20 mins followed by substrate addition measured after 80 mins in presence of ATP by Kinase Glo luminescence assay
T2 sequence (O00329 whole entry): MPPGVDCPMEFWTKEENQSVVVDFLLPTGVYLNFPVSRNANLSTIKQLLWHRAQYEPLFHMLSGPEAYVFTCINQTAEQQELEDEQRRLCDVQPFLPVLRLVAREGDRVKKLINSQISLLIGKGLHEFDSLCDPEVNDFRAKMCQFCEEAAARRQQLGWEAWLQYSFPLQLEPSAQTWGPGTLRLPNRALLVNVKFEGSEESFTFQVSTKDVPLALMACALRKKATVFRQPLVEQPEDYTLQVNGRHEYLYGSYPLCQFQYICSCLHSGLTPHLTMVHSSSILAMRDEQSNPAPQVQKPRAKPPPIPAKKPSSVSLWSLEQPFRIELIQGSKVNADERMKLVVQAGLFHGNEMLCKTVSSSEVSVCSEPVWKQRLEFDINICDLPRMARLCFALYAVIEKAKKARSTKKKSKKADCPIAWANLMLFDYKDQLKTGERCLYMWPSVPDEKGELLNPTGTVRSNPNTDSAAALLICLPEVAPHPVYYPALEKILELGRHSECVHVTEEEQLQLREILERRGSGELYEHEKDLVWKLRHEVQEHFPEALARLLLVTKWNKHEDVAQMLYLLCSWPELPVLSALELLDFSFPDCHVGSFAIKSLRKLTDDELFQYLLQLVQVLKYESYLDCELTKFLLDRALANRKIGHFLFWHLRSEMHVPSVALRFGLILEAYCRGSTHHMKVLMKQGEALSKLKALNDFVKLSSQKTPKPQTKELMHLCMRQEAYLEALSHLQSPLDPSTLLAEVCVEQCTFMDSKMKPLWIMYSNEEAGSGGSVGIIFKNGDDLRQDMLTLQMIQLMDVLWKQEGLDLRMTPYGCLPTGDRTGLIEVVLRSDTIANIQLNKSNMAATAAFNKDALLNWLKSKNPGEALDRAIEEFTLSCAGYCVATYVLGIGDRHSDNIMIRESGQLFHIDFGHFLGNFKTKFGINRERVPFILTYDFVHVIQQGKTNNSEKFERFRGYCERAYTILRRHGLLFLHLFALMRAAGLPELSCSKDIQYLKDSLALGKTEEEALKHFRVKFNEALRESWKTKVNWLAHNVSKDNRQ

[11] = molecular target: T2, Phosphatidylinositol 4,5-bisphosphate 3-kinase catalytic subunit delta isoform; assay: Inhibition of PI3Kdelta in human JeKo1 B cells assessed as decrease in AKT phosphorylation at Ser473 measured after 1 hr; assay type: cell-based
[12] = Clearance in mouse blood at 5 umol/kg, iv or 30 umol/kg, po; assay type: ADME, organism-based
[13] = Volume of distribution at steady state in dog blood at 4 umol/kg, iv or 10 umol/kg, po; assay type: ADME, organism-based, Canis lupus familiaris; conditions: read-out: Vdss
[14] = Oral bioavailability in dog blood at 10 umol/kg; assay type: ADME, organism-based, Canis lupus familiaris
[15] = Fraction unbound in mouse plasma; assay type: ADME, cell-free
Outline: (§2)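 Plasma protein binding in mouse, dog or human plasma, reported as fraction unbound (%).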

[16] = Fraction unbound in human plasma; assay type: ADME, cell-free; outline: as §2
[17] = Intrinsic clearance in dog hepatocytes assessed per million cells; assay type: ADME, cell-based, Canis lupus familiaris, Hepatocyte; conditions: read-out: CLH
Outline: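 Intrinsic clearance measured in mouse or dog hepatocytes, expressed as CL_int in […].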

[18] = Aqueous solubility of the compound in FASSIF; assay type: physicochemical
Outline: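 Solubility from crystalline solid in Fasted Simulated Intestinal Fluid (FASSIF), µg/mL.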

[19] = molecular target: Voltage-gated inwardly rectifying potassium channel KCNH2 (Homo sapiens, UniProt Q12809); assay: Inhibition of human ERG
Cytochrome P450 1A2 = Cytochrome P450 1A2 (Homo sapiens, UniProt P05177); assay: Inhibition of CYP1A2 (unknown origin); assay type: ADME
Cytochrome P450 2C9 = Cytochrome P450 2C9 (Homo sapiens, UniProt P11712); assay: Inhibition of CYP2C9 (unknown origin); assay type: ADME
Cytochrome P450 2C19 = Cytochrome P450 2C19 (Homo sapiens, UniProt P33261); assay: Inhibition of CYP2C19 (unknown origin); assay type: ADME
Cytochrome P450 3A4 = Cytochrome P450 3A4 (Homo sapiens, UniProt P08684); assay: Inhibition of CYP3A4 (unknown origin); assay type: ADME
Mus musculus = assay: In vivo inhibition of AKT phosphorylation at Ser473 in nude mouse xenografted with PTEN-deficient human PC3 cells at 100 mg/kg, po administered as single dose measured after 30 mins to 8 hrs; assay type: functional, organism-based
Outline: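 Single oral dose (100 or 30 mg/kg) to nude mice carrying PTEN-deficient PC3 prostate xenografts; tumour AKT Ser473 phosphorylation measured at 30 min, 2 h and 8 h, with free plasma concentration determined at same time points.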

[20] = molecular target: MAP/microtubule affinity-regulating kinase 4 (Homo sapiens) (UniProt Q96L34); assay: Inhibition of human MARK4 (2 to 752 residues) at 1 uM after 5 mins in presence of [33P]ATP by filter binding assay relative to control
[21] = molecular target: Choline/ethanolamine kinase (Homo sapiens, UniProt Q9Y259); assay: Inhibition of human CHKbeta (1 to 395 residues) by ADP Glo HTS assay; outline: as §1
[22] = molecular target: Diacylglycerol kinase zeta (Homo sapiens, UniProt Q13574); assay: Inhibition of human DGKzeta (1 to 929 residues) by ADP Glo HTS assay; outline: as §1

T1 sequence (P42338 whole entry, canonical isoform): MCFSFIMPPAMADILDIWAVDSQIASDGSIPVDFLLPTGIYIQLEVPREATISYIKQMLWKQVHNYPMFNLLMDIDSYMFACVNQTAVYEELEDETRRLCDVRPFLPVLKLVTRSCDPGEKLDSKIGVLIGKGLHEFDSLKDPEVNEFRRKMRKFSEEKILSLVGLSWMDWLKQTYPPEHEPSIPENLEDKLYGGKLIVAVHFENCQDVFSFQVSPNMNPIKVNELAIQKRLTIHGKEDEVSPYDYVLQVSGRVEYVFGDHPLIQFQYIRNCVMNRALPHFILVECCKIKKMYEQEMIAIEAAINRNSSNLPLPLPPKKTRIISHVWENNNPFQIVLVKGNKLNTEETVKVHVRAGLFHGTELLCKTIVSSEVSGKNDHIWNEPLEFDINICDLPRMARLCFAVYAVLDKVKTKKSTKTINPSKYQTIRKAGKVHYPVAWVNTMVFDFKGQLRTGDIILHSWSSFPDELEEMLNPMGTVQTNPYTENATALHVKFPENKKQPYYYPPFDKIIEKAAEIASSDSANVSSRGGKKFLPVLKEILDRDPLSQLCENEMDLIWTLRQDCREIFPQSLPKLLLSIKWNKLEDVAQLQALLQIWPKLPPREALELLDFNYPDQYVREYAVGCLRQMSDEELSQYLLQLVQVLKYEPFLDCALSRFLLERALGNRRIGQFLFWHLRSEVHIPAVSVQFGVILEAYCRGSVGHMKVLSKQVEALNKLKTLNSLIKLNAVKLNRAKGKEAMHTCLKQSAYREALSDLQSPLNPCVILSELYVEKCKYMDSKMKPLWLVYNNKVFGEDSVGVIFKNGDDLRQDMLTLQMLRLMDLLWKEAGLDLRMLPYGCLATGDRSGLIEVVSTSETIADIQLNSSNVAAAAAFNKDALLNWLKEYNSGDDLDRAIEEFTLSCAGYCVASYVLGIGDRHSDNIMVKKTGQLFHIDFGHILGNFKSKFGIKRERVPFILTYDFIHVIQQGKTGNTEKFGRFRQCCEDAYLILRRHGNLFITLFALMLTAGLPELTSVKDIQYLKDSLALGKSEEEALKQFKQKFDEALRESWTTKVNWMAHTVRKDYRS
Chain of MAP/microtubule affinity-regulating kinase 4 (Homo sapiens) (Q96L34 whole entry, the tested form may be a part): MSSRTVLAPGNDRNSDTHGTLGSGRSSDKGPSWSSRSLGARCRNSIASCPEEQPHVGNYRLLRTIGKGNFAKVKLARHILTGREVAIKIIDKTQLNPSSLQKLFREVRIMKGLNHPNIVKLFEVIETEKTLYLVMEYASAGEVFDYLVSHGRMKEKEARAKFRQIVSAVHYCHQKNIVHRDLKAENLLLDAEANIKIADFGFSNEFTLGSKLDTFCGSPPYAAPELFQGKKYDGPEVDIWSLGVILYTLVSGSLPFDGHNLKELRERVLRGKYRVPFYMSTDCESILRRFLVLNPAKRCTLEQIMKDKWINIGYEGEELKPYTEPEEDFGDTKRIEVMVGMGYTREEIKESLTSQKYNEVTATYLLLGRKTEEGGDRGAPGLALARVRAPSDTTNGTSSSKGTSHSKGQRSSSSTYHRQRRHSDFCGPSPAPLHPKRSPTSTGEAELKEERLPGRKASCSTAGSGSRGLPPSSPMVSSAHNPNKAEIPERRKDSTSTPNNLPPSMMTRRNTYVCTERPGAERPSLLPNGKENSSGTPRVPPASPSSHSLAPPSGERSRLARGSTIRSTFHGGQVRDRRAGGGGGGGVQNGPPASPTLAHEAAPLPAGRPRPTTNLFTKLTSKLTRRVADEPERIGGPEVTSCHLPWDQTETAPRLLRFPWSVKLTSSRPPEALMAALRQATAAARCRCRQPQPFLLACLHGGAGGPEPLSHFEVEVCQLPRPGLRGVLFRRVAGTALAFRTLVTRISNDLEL
Chain of Phosphatidylinositol 4,5-bisphosphate 3-kinase catalytic subunit alpha isoform (P42336 whole entry, canonical isoform): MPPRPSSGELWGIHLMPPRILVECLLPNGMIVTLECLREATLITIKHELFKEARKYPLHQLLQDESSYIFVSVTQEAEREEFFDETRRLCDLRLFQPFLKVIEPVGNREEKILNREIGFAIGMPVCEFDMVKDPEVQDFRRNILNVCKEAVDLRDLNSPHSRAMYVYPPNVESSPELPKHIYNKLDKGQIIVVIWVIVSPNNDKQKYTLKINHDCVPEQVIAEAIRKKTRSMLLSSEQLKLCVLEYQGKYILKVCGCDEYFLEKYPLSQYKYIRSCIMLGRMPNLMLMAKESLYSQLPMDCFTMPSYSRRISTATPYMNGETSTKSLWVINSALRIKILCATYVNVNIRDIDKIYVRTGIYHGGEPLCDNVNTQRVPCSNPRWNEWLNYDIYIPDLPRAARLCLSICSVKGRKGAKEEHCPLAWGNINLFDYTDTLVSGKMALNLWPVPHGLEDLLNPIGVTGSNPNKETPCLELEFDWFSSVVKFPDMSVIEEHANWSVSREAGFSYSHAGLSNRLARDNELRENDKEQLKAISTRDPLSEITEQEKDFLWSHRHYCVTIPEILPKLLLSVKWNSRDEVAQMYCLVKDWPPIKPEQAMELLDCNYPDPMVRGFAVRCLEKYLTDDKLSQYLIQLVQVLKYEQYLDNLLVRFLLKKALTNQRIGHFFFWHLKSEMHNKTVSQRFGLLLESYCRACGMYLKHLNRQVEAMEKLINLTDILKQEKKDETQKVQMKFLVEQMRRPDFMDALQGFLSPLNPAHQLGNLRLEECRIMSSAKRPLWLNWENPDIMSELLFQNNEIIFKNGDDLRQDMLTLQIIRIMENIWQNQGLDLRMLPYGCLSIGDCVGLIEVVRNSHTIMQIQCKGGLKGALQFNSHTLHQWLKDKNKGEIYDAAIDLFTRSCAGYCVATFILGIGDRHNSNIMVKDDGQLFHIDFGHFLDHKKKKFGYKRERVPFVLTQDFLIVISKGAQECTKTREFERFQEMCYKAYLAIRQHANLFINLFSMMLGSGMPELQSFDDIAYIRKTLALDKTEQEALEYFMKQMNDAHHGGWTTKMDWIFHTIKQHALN
Chain of Choline/ethanolamine kinase (Q9Y259 whole entry, the tested form may be a part): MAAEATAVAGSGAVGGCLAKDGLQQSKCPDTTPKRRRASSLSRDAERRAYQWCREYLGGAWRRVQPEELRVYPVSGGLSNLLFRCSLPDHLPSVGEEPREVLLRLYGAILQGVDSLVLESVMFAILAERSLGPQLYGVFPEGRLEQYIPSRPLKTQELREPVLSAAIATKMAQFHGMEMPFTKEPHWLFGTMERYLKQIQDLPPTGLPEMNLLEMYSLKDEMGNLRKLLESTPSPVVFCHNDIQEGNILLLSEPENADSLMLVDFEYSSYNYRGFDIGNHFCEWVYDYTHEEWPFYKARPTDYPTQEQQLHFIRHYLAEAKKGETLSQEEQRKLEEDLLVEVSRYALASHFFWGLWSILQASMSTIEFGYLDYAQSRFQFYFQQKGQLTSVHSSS
Chain of Voltage-gated inwardly rectifying potassium channel KCNH2 (Q12809 whole entry): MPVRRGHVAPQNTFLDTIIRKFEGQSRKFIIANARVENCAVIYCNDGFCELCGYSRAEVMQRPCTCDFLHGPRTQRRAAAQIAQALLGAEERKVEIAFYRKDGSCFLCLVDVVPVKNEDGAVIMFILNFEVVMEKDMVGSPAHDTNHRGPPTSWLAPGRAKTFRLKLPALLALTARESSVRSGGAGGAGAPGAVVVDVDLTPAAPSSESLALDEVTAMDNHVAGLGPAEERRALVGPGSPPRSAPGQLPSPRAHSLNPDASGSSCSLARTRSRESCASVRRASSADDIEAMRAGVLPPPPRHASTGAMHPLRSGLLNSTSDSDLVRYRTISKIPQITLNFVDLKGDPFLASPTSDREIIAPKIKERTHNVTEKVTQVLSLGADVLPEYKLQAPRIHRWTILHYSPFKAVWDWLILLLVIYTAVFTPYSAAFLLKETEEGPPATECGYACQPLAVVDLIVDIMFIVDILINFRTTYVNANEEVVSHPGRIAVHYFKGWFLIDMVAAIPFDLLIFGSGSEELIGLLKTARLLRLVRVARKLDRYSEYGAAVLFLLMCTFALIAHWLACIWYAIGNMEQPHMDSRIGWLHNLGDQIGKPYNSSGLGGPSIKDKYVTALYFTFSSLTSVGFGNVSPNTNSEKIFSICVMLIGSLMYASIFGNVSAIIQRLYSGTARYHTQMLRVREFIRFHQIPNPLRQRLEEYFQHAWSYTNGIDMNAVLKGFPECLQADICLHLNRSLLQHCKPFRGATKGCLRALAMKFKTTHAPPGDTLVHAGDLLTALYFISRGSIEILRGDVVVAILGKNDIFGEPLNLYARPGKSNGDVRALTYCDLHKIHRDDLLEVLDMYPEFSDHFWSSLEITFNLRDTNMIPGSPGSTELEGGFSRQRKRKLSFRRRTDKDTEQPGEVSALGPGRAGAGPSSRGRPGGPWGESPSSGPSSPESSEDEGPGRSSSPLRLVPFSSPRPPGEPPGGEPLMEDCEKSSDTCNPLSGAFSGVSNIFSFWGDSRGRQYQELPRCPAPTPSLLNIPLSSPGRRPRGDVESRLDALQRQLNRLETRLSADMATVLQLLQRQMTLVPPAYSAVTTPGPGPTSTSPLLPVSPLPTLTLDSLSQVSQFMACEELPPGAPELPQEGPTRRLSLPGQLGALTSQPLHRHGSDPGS
Chain of Cytochrome P450 2C9 (P11712 whole entry): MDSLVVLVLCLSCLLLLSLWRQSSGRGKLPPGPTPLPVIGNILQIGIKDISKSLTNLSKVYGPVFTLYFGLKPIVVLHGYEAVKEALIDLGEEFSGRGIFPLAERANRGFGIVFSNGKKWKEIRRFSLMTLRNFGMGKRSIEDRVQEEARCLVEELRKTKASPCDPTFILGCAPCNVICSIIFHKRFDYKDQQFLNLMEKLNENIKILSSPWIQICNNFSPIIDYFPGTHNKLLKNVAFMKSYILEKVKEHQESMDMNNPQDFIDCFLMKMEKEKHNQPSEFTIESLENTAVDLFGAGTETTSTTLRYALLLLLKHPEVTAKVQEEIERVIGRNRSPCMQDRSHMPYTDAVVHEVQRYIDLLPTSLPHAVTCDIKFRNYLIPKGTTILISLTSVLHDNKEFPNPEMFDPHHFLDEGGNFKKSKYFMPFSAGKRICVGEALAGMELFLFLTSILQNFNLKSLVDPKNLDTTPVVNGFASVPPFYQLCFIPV

What does the source list for `O=C(c1cc([C@H]2CCCN2c2cc(F)cc(F)c2)c2oc(N3CCOCC3)cc(=O)c2c1)N1CCOCC1`?
IC50 [1]: > 50000 nM; logD [2]: 2.5; IC50 [3]: 1.1 nM; hepatocyte CLint [4]: 2.7 to 5 µL/min/1e6 cells; Papp A→B [5]: 18 ×10⁻⁶ cm/s; AUC [6]: 2.8 µM·h; IC50 [7]: 13 nM; IC50 [8]: 7.1 nM; IC50 [9]: 190 nM; IC50 [10]: 8.6 nM; IC50 [11]: 14 nM; clearance [12]: 60 mL/min/kg; Vd [13]: 1.2 L/kg; bioavailability [14]: 29%; fraction unbound [15]: 0.19; fraction unbound [16]: 0.17; hepatocyte CLint [17]: 23 µL/min/1e6 cells; solubility [18]: 430 µg/mL (≈ 818 µM); IC50 [19]: 45000 nM; IC50 (Cytochrome P450 1A2): > 30000 nM; IC50 (Cytochrome P450 2C9): > 30000 nM; IC50 (Cytochrome P450 2C19): > 30000 nM; IC50 (Cytochrome P450 3A4): > 30000 nM; inhibition (Mus musculus): Active; inhibition [20]: 32%; IC50 [21]: > 50000 nM; IC50 [22]: > 50000 nM
